Measured values: ChEMBL document CHEMBL1149350, “Synthesis of novel chemical probes for the study of tanshinone binding proteins” (Bioorg Med Chem Lett, 2006)
Calls of active or inactive are those of the source. The calls are words filed in the database; no cut-off is given here.

How the values were obtained:
RAW264.7 [1] = assay: Inhibition of TRAP activity in RANKL-induced osteoclastogenesis in RAW 264.7 cells; format: functional, cell-based; conditions: Mus musculus
How it was run: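 RAW264.7 cells seeded at 1 × 10³/well in α-MEM/10% FBS with 100 ng/ml RANKL; compounds added next day. On day 4 multinucleated cells fixed (10% formalin 10 min, 95% ethanol 1 min) and dried, then given 50 mM citrate pH 4.6 with 10 mM tartrate and 5 mM p-nitrophenylphosphate for 30 min. Stopped in 0.1 N NaOH, A410 read; triplicate; IC50 from mean % of control.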

RAW264.7 [2] = assay: Antiproliferative activity against RAW 264.7 cells in RANKL-induced osteoclastogenesis; format: functional, cell-based; conditions: Mus musculus

Cc1coc2c1C(=O)C(=O)c1c-2ccc2c1CCCC2(C)C [TANSHINONE IIA]
IC50 (RAW264.7 [1]): 18.2 µM
Activity (RAW264.7 [2]): inactive

Cc1coc2c1C(=O)C(=O)c1c-2ccc2c1CC[C@H](OCCOC(=O)COc1cccc(C3(C(F)(F)F)N=N3)c1)C2(C)C
IC50 (RAW264.7 [1]): 18 µM
IC50 (RAW264.7 [2]): > 20 µM

Cc1coc2c1C(=O)C(=O)c1c-2ccc2c1CC[C@H](OCCO)C2(C)C
IC50 (RAW264.7 [1]): 10.2 µM
Activity (RAW264.7 [2]): inactive

Cc1coc2c1C(=O)C(=O)c1c-2ccc2c1CCCC2(C)COC(=O)COCCOC(=O)CCCCC1SCC2NC(=O)NC21 (stereo not given)
IC50 (RAW264.7 [1]): 12.4 µM
IC50 (RAW264.7 [2]): 18.3 µM

Cc1coc2c1C(=O)C(=O)c1c-2ccc2c1CC[C@H](OCCOC(=O)CCCCC1SCC3NC(=O)NC31)C2(C)C (stereo not given in full)
IC50 (RAW264.7 [1]): 9.56 µM
IC50 (RAW264.7 [2]): 18.7 µM

Cc1coc2c1C(=O)C(=O)c1c-2ccc2c1CC[C@H](O)C2(C)C
IC50 (RAW264.7 [1]): 12.8 µM
IC50 (RAW264.7 [2]): > 20 µM

Cc1coc2c1C(=O)C(=O)c1c-2ccc2c1CC[C@H](OC(=O)c1ccccc1)C2(C)C
IC50 (RAW264.7 [1]): 19.1 µM
Activity (RAW264.7 [2]): inactive

CCC(=O)O[C@H]1CCc2c(ccc3c2C(=O)C(=O)c2c(C)coc2-3)C1(C)C
IC50 (RAW264.7 [1]): 16.7 µM
Activity (RAW264.7 [2]): inactive

Cc1coc2c1C(=O)C(=O)c1c-2ccc2c1CCCC2(C)CO (stereo not given) [TANSHINONE IIB]
IC50 (RAW264.7 [1]): 15.6 µM
IC50 (RAW264.7 [2]): > 20 µM

Cc1coc2c1C(=O)C(=O)c1c-2ccc2c1CCCC2(C)COC(=O)COCCOC(=O)COc1cccc(C2(C(F)(F)F)N=N2)c1 (stereo not given)
IC50 (RAW264.7 [1]): 15 µM
IC50 (RAW264.7 [2]): > 20 µM
